From ChEMBL document CHEMBL4257452, “A mini-library system to investigate non-essential residues of lipid-phosphatidylserine (PS) binding peptide-peptoid hybrid PPS1” (Medchemcomm, 2017)
pIC50: −log10 of the molar value. Active and inactive are the calls of the source. The calls are words filed in the database; no cut-off is given here. Starred links: 1 amine or outer side, 2 acyl side, 3 side chain; linkers in the order of their positions; H or OH if unused. Positions of bridges follow the written chain, without caps; N, C: chain ends. Non-standard residues stand in square brackets, D forms with d. Residues, ends and D or L forms follow the SMILES beside them. Chains are numbered I, II in the order given. Gly(N-piperonyl) = O=C(O)CNCc1ccc2c(c1)OCO2; N(4-MeOBn)Gly = COc1ccc(CNCC(=O)O)cc1; X1 = COc1cccc(CN(CC(=O)[*:2])[*:1])c1; X2 = CC(CN(CC(=O)[*:2])[*:1])c1ccccc1; N((CH2)3OiPr)Gly = CC(C)OCCCNCC(=O)O; X3 = CC(c1ccccc1)N(CC(=O)[*:2])[*:1]; Nrpe = C[C@@H](NCC(=O)O)c1ccccc1; NAllylGly = C=CCNCC(=O)O; Nlys = NCCCCNCC(=O)O; Nme = COCCNCC(=O)O

How the values were obtained:
[1] = tested on: HCC4017; test: Cytotoxicity against human HCC4017 cells assessed as reduction in cell viability up to 100 uM after 24 hrs by calcein-AM dye based fluorescence assay; format: functional; details: in the assay text read “up to 50 uM” for “up to 100 uM”
Procedure, shortened: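 HCC4017 cells were seeded at 10 000 cells/well in triplicate, adhered overnight, and treated with a graded series of compounds for 24 h. Medium was replaced with PBS containing calcein AM (1 mM as printed) for 15 min at room temperature. Fluorescence emission was read at 520 nm.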

[2] = tested on: HCC4017; test: Cytotoxicity against human HCC4017 cells assessed as reduction in cell viability at 1 uM after 24 hrs by MTS assay; format: functional, cell-based
Procedure, shortened: (§1)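 HCC4017 cells (RPMI, 5% FBS) and HBEC-3KT normal lung cells (KSFM with recombinant human EGF and bovine pituitary extract) were plated at 10 000 cells/well in triplicate and left to adhere overnight. They were exposed to 1 or 20 μM compound for 24 h. MTS reagent was then added for 2 h and absorbance read at 490 nm. Viability is % of untreated control wells.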

[3] = Cytotoxicity against human HBEC3-KT cells assessed as reduction in cell viability at 1 uM after 24 hrs by MTS assay; format: cell-based; procedure, shortened: as §1
[4] = Cytotoxicity against human HBEC3-KT cells assessed as reduction in cell viability at 20 uM after 24 hrs by MTS assay; format: cell-based; procedure, shortened: as §1
[5] = tested on: HCC4017; test: Cytotoxicity against human HCC4017 cells assessed as reduction in cell viability at 20 uM after 24 hrs by MTS assay; format: functional, cell-based; procedure, shortened: as §1
[6] = tested on: HCC4017; test: Cytotoxicity against human HCC4017 cells assessed as reduction in cell viability up to 100 uM after 24 hrs by MTS assay; format: functional, cell-based; details: in the assay text read “up to 50 uM” for “up to 100 uM”
Procedure, shortened: (§2)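 HCC4017 lung cancer cells (RPMI, 5% FBS) were seeded at 10 000 cells/well in triplicate and adhered overnight. Purified compounds were given as a concentration gradient for 24 h. MTS reagent was added for 2 h and absorbance read at 490 nm. IC50 was taken from the viability curves.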

[7] = tested on: HCC4017; test: Cytotoxicity against human HCC4017 cells assessed as reduction in cell viability after 24 hrs by MTS assay; format: functional, cell-based; details: HCC4017, 24 h; procedure, shortened: as §2

| Structure (SMILES) | Activity [1] | Activity [2] | Activity [3] | Activity [4] | Activity [5] | Activity [6] | pIC50 [7] |
| --- | --- | --- | --- | --- | --- | --- | --- |
| C=CCNCC(=O)N(CCOC)CC(=O)N(CC=C)CC(=O)N(CCOC)CC(=O)N(CC=C)CC(=O)NCC(=O)NC(CCCCN)C(=O)NC(CCSC)C(=O)NCCCCC(NC(=O)C(CCSC)NC(=O)C(CCCCN)NC(=O)CNC(=O)CN(CC=C)C(=O)CN(CCOC)C(=O)CN(CC=C)C(=O)CN(CCOC)C(=O)CNCC=C)C(N)=O (stereo not drawn) (I: H-[NAllylGly][Nme][NAllylGly][Nme][NAllylGly]GKMK-NH2 / II: H-[NAllylGly][Nme][NAllylGly][Nme][NAllylGly]GKM; amide I:9-II:C; configuration not given here) | inactive | inactive | Non-Toxic | Non-Toxic | – | – | – |
| COc1ccc(CN(CC(=O)N(CCCCN)CC(=O)N[C@@H](CCCCN)C(=O)N[C@H](CCCCN)C(=O)N[C@@H](CCSC)C(=O)NCCCC[C@H](NC(=O)[C@H](CCSC)NC(=O)[C@@H](CCCCN)NC(=O)[C@H](CCCCN)NC(=O)CN(CCCCN)C(=O)CN(Cc2ccc(OC)cc2)C(=O)CN(C(=O)CN(Cc2ccc3c(c2)OCO3)C(=O)CN[C@H](C)c2ccccc2)[C@H](C)c2ccccc2)C(N)=O)C(=O)CN(C(=O)CN(Cc2ccc3c(c2)OCO3)C(=O)CN[C@H](C)c2ccccc2)[C@H](C)c2ccccc2)cc1 (I: H-[Nrpe][Gly(N-piperonyl)][Nrpe][N(4-MeOBn)Gly][Nlys]K[dK]MK-NH2 / II: H-[Nrpe][Gly(N-piperonyl)][Nrpe][N(4-MeOBn)Gly][Nlys]K[dK]M; amide I:9-II:C) | Active | inactive | Non-Toxic | Non-Toxic | Active | – | – |
| COc1ccc(CN(CC(=O)NC(CCC(=O)O)C(=O)NC(CCCCN)C(=O)NC(CCCCN)C(=O)NC(CCSC)C(=O)NCCCCC(NC(=O)C(CCSC)NC(=O)C(CCCCN)NC(=O)C(CCCCN)NC(=O)C(CCC(=O)O)NC(=O)CN(Cc2ccc(OC)cc2)C(=O)CN(C(=O)CN(Cc2ccc3c(c2)OCO3)C(=O)CNC(C)c2ccccc2)C(C)c2ccccc2)C(N)=O)C(=O)CN(C(=O)CN(Cc2ccc3c(c2)OCO3)C(=O)CNC(C)c2ccccc2)C(C)c2ccccc2)cc1 (stereo not drawn) (I: H-[X3][Gly(N-piperonyl)][X3][N(4-MeOBn)Gly]EKKMK-NH2 / II: H-[X3][Gly(N-piperonyl)][X3][N(4-MeOBn)Gly]EKKM; amide I:9-II:C; configuration not given here) | – | – | – | – | inactive | inactive | – |
| COc1ccc(CN(CC(=O)NC(Cc2ccccc2)C(=O)NC(CCCCN)C(=O)NC(CCCCN)C(=O)NC(CCSC)C(=O)NCCCCC(NC(=O)C(CCSC)NC(=O)C(CCCCN)NC(=O)C(CCCCN)NC(=O)C(Cc2ccccc2)NC(=O)CN(Cc2ccc(OC)cc2)C(=O)CN(C(=O)CN(Cc2ccc3c(c2)OCO3)C(=O)CNC(C)c2ccccc2)C(C)c2ccccc2)C(N)=O)C(=O)CN(C(=O)CN(Cc2ccc3c(c2)OCO3)C(=O)CNC(C)c2ccccc2)C(C)c2ccccc2)cc1 (stereo not drawn) (I: H-[X3][Gly(N-piperonyl)][X3][N(4-MeOBn)Gly]FKKMK-NH2 / II: H-[X3][Gly(N-piperonyl)][X3][N(4-MeOBn)Gly]FKKM; amide I:9-II:C; configuration not given here) | – | inactive | Non-Toxic | Non-Toxic | Active | – | 5.00 to 5.15 |
| COc1ccc(CN(CC(=O)NC(C(=O)NC(CCCCN)C(=O)NC(CCCCN)C(=O)NC(CCSC)C(=O)NCCCCC(NC(=O)C(CCSC)NC(=O)C(CCCCN)NC(=O)C(CCCCN)NC(=O)C(NC(=O)CN(Cc2ccc(OC)cc2)C(=O)CN(C(=O)CN(Cc2ccc3c(c2)OCO3)C(=O)CNC(C)c2ccccc2)C(C)c2ccccc2)C(C)O)C(N)=O)C(C)O)C(=O)CN(C(=O)CN(Cc2ccc3c(c2)OCO3)C(=O)CNC(C)c2ccccc2)C(C)c2ccccc2)cc1 (stereo not drawn) (I: H-[X3][Gly(N-piperonyl)][X3][N(4-MeOBn)Gly]TKKMK-NH2 / II: H-[X3][Gly(N-piperonyl)][X3][N(4-MeOBn)Gly]TKKM; amide I:9-II:C; configuration not given here) | – | – | – | – | Active | – | 4.85 |
| COc1ccc(CN(CC(=O)N(CCCOC(C)C)CC(=O)NC(CCCCN)C(=O)NC(CCCCN)C(=O)NC(CCSC)C(=O)NCCCCC(NC(=O)C(CCSC)NC(=O)C(CCCCN)NC(=O)C(CCCCN)NC(=O)CN(CCCOC(C)C)C(=O)CN(Cc2ccc(OC)cc2)C(=O)CN(C(=O)CN(Cc2ccc3c(c2)OCO3)C(=O)CNC(C)c2ccccc2)C(C)c2ccccc2)C(N)=O)C(=O)CN(C(=O)CN(Cc2ccc3c(c2)OCO3)C(=O)CNC(C)c2ccccc2)C(C)c2ccccc2)cc1 (stereo not drawn) (I: H-[X3][Gly(N-piperonyl)][X3][N(4-MeOBn)Gly][N((CH2)3OiPr)Gly]KKMK-NH2 / II: H-[X3][Gly(N-piperonyl)][X3][N(4-MeOBn)Gly][N((CH2)3OiPr)Gly]KKM; amide I:9-II:C; configuration not given here) | Active | inactive | Non-Toxic | Non-Toxic | Active | – | 5.00 to 5.15 |
| COc1ccc(CN(CC(=O)N(CCCCN)CC(=O)NC(CCCCN)C(=O)NC(CCCCN)C(=O)NCCCCC(NC(=O)C(CCCCN)NC(=O)C(CCCCN)NC(=O)CN(CCCCN)C(=O)CN(Cc2ccc(OC)cc2)C(=O)CN(C(=O)CN(Cc2ccc3c(c2)OCO3)C(=O)CNC(C)c2ccccc2)C(C)c2ccccc2)C(N)=O)C(=O)CN(C(=O)CN(Cc2ccc3c(c2)OCO3)C(=O)CNC(C)c2ccccc2)C(C)c2ccccc2)cc1 (stereo not drawn) (I: H-[X3][Gly(N-piperonyl)][X3][N(4-MeOBn)Gly][Nlys]KKK-NH2 / II: H-[X3][Gly(N-piperonyl)][X3][N(4-MeOBn)Gly][Nlys]KK; amide I:8-II:C; configuration not given here) | Active | – | – | – | Active | – | – |
| COc1ccc(CN(CC(=O)N(CC(=O)NC(CCCCN)C(=O)NC(CCCCN)C(=O)NC(CCSC)C(=O)NCCCCC(NC(=O)C(CCSC)NC(=O)C(CCCCN)NC(=O)C(CCCCN)NC(=O)CN(Cc2cccc(OC)c2)C(=O)CN(Cc2ccc(OC)cc2)C(=O)CN(C(=O)CN(Cc2ccc3c(c2)OCO3)C(=O)CNC(C)c2ccccc2)C(C)c2ccccc2)C(N)=O)Cc2cccc(OC)c2)C(=O)CN(C(=O)CN(Cc2ccc3c(c2)OCO3)C(=O)CNC(C)c2ccccc2)C(C)c2ccccc2)cc1 (stereo not drawn) (I: H-[X3][Gly(N-piperonyl)][X3][N(4-MeOBn)Gly][X1]KKMK-NH2 / II: H-[X3][Gly(N-piperonyl)][X3][N(4-MeOBn)Gly][X1]KKM; amide I:9-II:C; configuration not given here) | Active | inactive | Non-Toxic | Non-Toxic | Active | – | 5.00 to 5.15 |
| COc1ccc(CN(CC(=O)N(CC(=O)NC(CCCCN)C(=O)NC(CCCCN)C(=O)NC(CCSC)C(=O)NCCCCC(NC(=O)C(CCSC)NC(=O)C(CCCCN)NC(=O)C(CCCCN)NC(=O)CN(CC(C)c2ccccc2)C(=O)CN(Cc2ccc(OC)cc2)C(=O)CN(C(=O)CN(Cc2ccc3c(c2)OCO3)C(=O)CNC(C)c2ccccc2)C(C)c2ccccc2)C(N)=O)CC(C)c2ccccc2)C(=O)CN(C(=O)CN(Cc2ccc3c(c2)OCO3)C(=O)CNC(C)c2ccccc2)C(C)c2ccccc2)cc1 (stereo not drawn) (I: H-[X3][Gly(N-piperonyl)][X3][N(4-MeOBn)Gly][X2]KKMK-NH2 / II: H-[X3][Gly(N-piperonyl)][X3][N(4-MeOBn)Gly][X2]KKM; amide I:9-II:C; configuration not given here) | Active | inactive | Non-Toxic | Non-Toxic | Active | – | 5.00 to 5.15 |
